Data on 2 compounds can be found in publication PMC6996566 (ChemistryOpen, 2019).

Holding throughout (type): cell-based, human
The test system of one test is HUVEC. Briefly: In vitro anti‐proliferative assay. In outline:
(§1)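 MTT assay: 5×10³ cells per well settled 24 h, then exposed to a concentration series of test compound or DMSO for 48 h. Medium replaced with fresh medium containing 10% MTT (5 mg/mL in PBS) for 4 h at 37 °C. Formazan dissolved in DMSO, absorbance read at 570 nm. Inhibition % = (OD DMSO − OD compound)/(OD DMSO − OD blank)×100, giving IC50.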

In another test the test system is A2780. Put plainly: In vitro anti‐proliferative assay. Particulars: read-out: A2780 (IC50); MTT, 48 h treatment; mean of triplicate determinations. The method in brief:
as §1

Another test deals with Hela. Briefly: In vitro anti‐proliferative assay. As to conditions: read-out: Hela (IC50); MTT, 48 h treatment; mean of triplicate determinations. The method in brief: as §1
The next test has as its system A2780 cells. Put plainly: Nitrite measurement in vitro. As to conditions: 100 μM compound, 150 min, Griess reagent. The method in brief:
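A2780 cells (1×10⁷ per 10 cm dish) were exposed to 100 μM test compound for 150 min, then harvested and lysed in RIPA buffer for 30 min on ice. Lysates were mixed with Griess reagent for 30 min in the dark and read at 540 nm. Nitrite was quantified against a sodium nitrite standard curve, with diluent-treated cells as background. Mean ± SD of three independent experiments.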
(In general: The Griess reaction detects nitrite, a stable product of nitric oxide.)

Like-named read-outs stand apart in the source and are kept apart here.

On to “3‐Phenylsulfonyl‐4‐hydroxylethoxyl‐1,2,5‐oxadiazole 2‐Oxide [compound 21]”, for which the half-inhibitory concentration (IC50) with HUVEC (read-out: HUVEC (IC50), MTT, 48 h treatment, mean of triplicate determinations) is 1.48 µM; with A2780 it was 1920 nM; in the test on Hela, 3050 nM.
For the compound `COc1cc2c(cc1O)CC[C@@H]1[C@@H]2CC[C@]2(C)[C@@H](O)CC[C@@H]12` [compound 3, 2‐methoxyestradiol], the IC50 with HUVEC (Homo sapiens, HUVEC, 48 h, read-out: HUVEC (IC50, μM)) worked out at 1.35 µM. Further, the “intracellular NO production, presented as nitrite in the cell lysates” value in the test with A2780 cells is “hardly detected”.

By IC50 is commonly meant the point on the concentration scale where inhibition reaches its midpoint.
